Reference: ChEMBL document CHEMBL2346548, “Design, synthesis, and structure-activity relationship studies of tryptanthrins as antitubercular agents” (J Nat Prod, 2013)
Converted amounts (≈) assume the structure as drawn.

Assays:
[1] = AUC (0 to infinity) in C57BL/6 mouse at 40 mg/kg, po formulated in 0.1% SLS; type: ADME, organism-based; design: time infinity, dose 40 mg/kg, route oral; conditions: plasma
[2] = test system: Mycobacterium tuberculosis; assay: Antitubercular activity against Mycobacterium tuberculosis Erdman ATCC 35801 infected in C57BL/6 mouse assessed as viable bacterial load in spleen at 200 mg/kg twice daily through gavage 5 days per week for 4 weeks starting on 10th day post-infection (reference value: 4.79 +/- 0.21 log10CFU/spleen); type: functional
[3] = Cmax in C57BL/6 mouse at 40 mg/kg, po formulated in 0.1% SLS; type: ADME, organism-based; design: dose 40 mg/kg, route oral; conditions: in vivo
How it was run: (§1)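 Female C57BL/6 mice, single 40 mg/kg oral gavage; three mice per time point; plasma at 30 min to 24 h, LC-MS; noncompartmental parameters reported as means.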

[4] = Tmax in Sprague-Dawley rat at 20 mg/kg, po; type: ADME, organism-based; design: dose 20 mg/kg, route oral; conditions: in vivo
[5] = Protein binding in human plasma at 10 uM incubated for 8 hrs at 37 degC by equilibrium dialysis method; type: ADME, cell-free; conditions: read-out: PPB (converted)
How it was run: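 Equilibrium dialysis: 10 μM compound in 1% DMSO in human plasma vs 0.05 M phosphate buffer pH 7.5 across 12–14 K cutoff membrane, at least 8 h at 37 °C; HPLC-photodiode detection at 230 nm; duplicate means.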

CYP3A4 = CYP3A4 (Homo sapiens, UniProt P08684); assay: Inhibition of human recombinant CYP3A4 at 10 uM incubated for 30 mins at 37 degC using 7-benzyloxy-4-(trifluoromethyl)coumarin substrate; type: ADME; conditions: recombinant CYP3A4, probe 7-benzyloxy-4-(trifluoromethyl)coumarin
Chain of CYP3A4 (P08684 whole entry): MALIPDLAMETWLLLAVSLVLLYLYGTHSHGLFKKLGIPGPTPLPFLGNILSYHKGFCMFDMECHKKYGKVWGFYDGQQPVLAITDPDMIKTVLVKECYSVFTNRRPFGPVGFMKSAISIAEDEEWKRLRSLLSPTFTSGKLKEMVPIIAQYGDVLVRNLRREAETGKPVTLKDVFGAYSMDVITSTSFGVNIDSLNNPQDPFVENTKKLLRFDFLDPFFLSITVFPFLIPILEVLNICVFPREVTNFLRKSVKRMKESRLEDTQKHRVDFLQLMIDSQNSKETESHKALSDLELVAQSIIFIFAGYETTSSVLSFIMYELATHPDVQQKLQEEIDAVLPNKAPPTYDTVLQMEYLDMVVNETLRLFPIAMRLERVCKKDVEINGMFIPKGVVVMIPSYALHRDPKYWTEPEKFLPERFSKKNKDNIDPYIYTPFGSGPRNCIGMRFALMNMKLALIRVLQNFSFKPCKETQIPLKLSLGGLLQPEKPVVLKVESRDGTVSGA

Salmonella typhimurium [6] = assay: Mutagenicity in Salmonella typhimurium TA98 assessed as mean revertant colonies at 0.25 to 240 ug/well in presence of rat liver S9 fraction; type: toxicity, organism-based; conditions: salmonella enterica subsp. enterica serovar typhimurium
How it was run: (§2)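 MicroAmes: strains preincubated with or without Aroclor-induced rat liver S9, duplicate wells, six concentrations 0.25–250 μg equivalents/well; DMSO vehicle, 4-nitroquinoline-N-oxide (−S9) and 2-aminoanthracene (+S9) positive controls; revertant colonies counted; cytotoxicity noted as reduced revertants or background lawn; precipitation recorded.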

[7] = Metabolic stability in human liver microsomes assessed as parent compound remaining at 1 uM incubated for 1 hr by HPLC-MS/MS method; type: ADME, Microsome; conditions: read-out: Stability
How it was run: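 Pooled mixed-gender human liver microsomes (0.3 mg/mL protein), 1 μM compound with NADP-regenerating system in phosphate buffer pH 7.4, 1 h at 37 °C; parent measured at start and end by HPLC-MS/MS; duplicate means.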

[8] = Solubility in simulated gastric fluid at pH 1.5 by HPLC method; type: physicochemical
How it was run: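 Compound at 200 μM final in 2% DMSO in simulated gastric fluid, shaken 24 h at room temperature; HPLC-photodiode array detection at 230 nm; duplicate means.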

[9] = test system: Mycobacterium tuberculosis; assay: Antitubercular activity against Mycobacterium tuberculosis H37Rv incubated at 37 degC for 14 days in presence of 40% human serum by microplate alamar blue assay; type: functional; conditions: 336 h
How it was run: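 This is the MABA run in 7H9 broth containing 40% human serum. Compounds were 2-fold serially diluted, and wells were inoculated with H37Rv at 2 × 10⁵ CFU/mL. Incubation was at 37 °C for 14 days, then Alamar Blue was added. MIC was the lowest concentration preventing the blue-to-pink colour change.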

[10] = Cmax in Sprague-Dawley rat at 20 mg/kg, po; type: ADME, organism-based; design: dose 20 mg/kg, route oral; conditions: in vivo
[11] = AUC (0 to infinity) in Sprague-Dawley rat at 5 mg/kg, iv; type: ADME, organism-based; design: time infinity, dose 5 mg/kg, route intravenous; conditions: plasma
[12] = Volume of distribution in Sprague-Dawley rat at 5 mg/kg, iv; type: ADME, organism-based; design: dose 5 mg/kg, route intravenous; conditions: in vivo
How it was run: (§3)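 Male Sprague-Dawley rats (n = 3), single 5 mg/kg iv dose as solution in PEG300/DMSO 50:50; plasma sampled 0.083–24 h, LC-MS bioanalysis; noncompartmental analysis, means.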

[13] = Permeability across basolateral to apical side in human Caco2 cells incubated for 1 hr at 37 degC by HPLC-MS/MS method; type: ADME, cell-based; conditions: Caco-2
[14] = test system: Mycobacterium tuberculosis; assay: Antitubercular activity against Mycobacterium tuberculosis Erdman ATCC 35801 infected in C57BL/6 mouse assessed as viable bacterial load in spleen at 200 mg/kg/day through gavage 5 days per week for 4 weeks starting on 10th day post-infection (reference value: 4.79 +/- 0.21 log10CFU/spleen); type: functional
Salmonella typhimurium [15] = assay: Mutagenicity in Salmonella typhimurium TA98 assessed as mean revertant colonies at 0.25 to 240 ug/well in absence of rat liver S9 fraction; type: toxicity, organism-based; conditions: salmonella enterica subsp. enterica serovar typhimurium; how it was run: as §2
[16] = Solubility in simulated intestinal fluid at pH 7.6 by HPLC method; type: physicochemical
How it was run: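 Simulated intestinal fluid medium; each analogue 200 μM final in 2% DMSO, shaken 24 h at room temperature, then HPLC with photodiode array read at 230 nm; duplicate, means given.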

[17] = Efflux ratio in human Caco2 cells incubated for 1 hr at 37 degC by HPLC-MS/MS method; type: ADME, cell-based; conditions: Caco-2
[18] = test system: Mycobacterium tuberculosis; assay: Antitubercular activity against Mycobacterium tuberculosis H37Rv incubated at 37 degC for 7 days by microplate alamar blue assay; type: functional; conditions: Mycobacterium tuberculosis, H37Rv, 168 h
How it was run: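 Mtb H37Rv was grown in 7H9 broth with glycerol, Casitone, 10% OADC and 0.05% Tween 80 to OD600 0.4. Compounds were 2-fold serially diluted from DMSO stocks in 7H9, and wells were inoculated at 2 × 10⁵ CFU/mL. After 7 days at 37 °C, Alamar Blue was added and read after a further 24 h. MIC was the lowest concentration preventing the blue-to-pink change.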

[19] = Elimination half life in Sprague-Dawley rat at 5 mg/kg, iv; type: ADME, organism-based; design: dose 5 mg/kg, route intravenous; conditions: in vivo, read-out: beta t1/2 (converted); how it was run: as §3
[20] = Tmax in C57BL/6 mouse at 40 mg/kg, po formulated in 0.1% SLS; type: ADME, organism-based; design: dose 40 mg/kg, route oral; conditions: in vivo; how it was run: as §1
[21] = test system: Mycobacterium tuberculosis; assay: Antitubercular activity against Mycobacterium tuberculosis Erdman ATCC 35801 infected in C57BL/6 mouse assessed as viable bacterial load in lung at 200 mg/kg/day through gavage 5 days per week for 4 weeks starting on 10th day post-infection (reference value: 6.49 +/- 0.10 log10CFU/lung); type: functional
[22] = Oral bioavailability in Sprague-Dawley rat at 20 mg/kg; type: ADME, organism-based; conditions: in vivo
[23] = Distribution coefficient, log D of the compound between n-octanol and PBS buffer at pH 7.4 incubated for 1 hr by shake flask method; type: physicochemical
How it was run: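 Partition between n-octanol and PBS pH 7.4 after 1 h shaking at room temperature; phases analysed by HPLC with photodiode detection; logD = log10 of organic/aqueous amount.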

[24] = test system: Mycobacterium tuberculosis; assay: Antitubercular activity against non-replicating Mycobacterium tuberculosis H37Rv incubated for 10 days by LORA method; type: functional; conditions: 240 h
How it was run: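 H37Rv carrying pFCA-luxAB was adapted to low oxygen by gradual self-depletion in a sealed, slowly stirred flask. It was then exposed to compounds for 10 days under anaerobic conditions. Cultures recovered for 28 h in ambient oxygen before n-decanal substrate was added and luminescence read. MIC was the lowest concentration giving a 90% reduction in luminescence versus untreated controls.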

[25] = Half life in Sprague-Dawley rat at 20 mg/kg, po; type: ADME, organism-based; design: dose 20 mg/kg, route oral; conditions: in vivo
[26] = Cmax in C57BL/6 mouse at 40 mg/kg, po formulated in 20% DMSODMSO, 20% PEG400, 60% (30% HP-beta-CD in water); type: ADME, organism-based; design: dose 40 mg/kg, route oral; conditions: in vivo; how it was run: as §1

## O=C1C2=Nc3ccccc3CN2c2ccc(Cl)cc21
[1]
  AUC(0-inf): 1400 ng·h/mL
[2]
  log10cfu: 4.89
[3]
  Cmax: 197 ng/mL
[4]
  Tmax: 2 h
[5]
  fraction unbound at 8 h, 10 µM: 0.013
CYP3A4
  inhibition at 0.5 h, 10 µM: 1%
Salmonella typhimurium [6]
  Activity: Non-toxic
[7]
  remaining at 1 h, 1 µM: 53%
[8]
  solubility: 79.2 µM (≈ 21.3 µg/mL)
[9]
  MIC: 0.125 µg/mL
[10]
  Cmax: 50 ng/mL
[11]
  AUC(0-inf): 930 ng·h/mL
[12]
  Vd: 11.7 L/kg
[13]
  Papp B→A at 1 h: 20.8 ×10⁻⁶ cm/s
[14]
  log10cfu: 4.85
Salmonella typhimurium [15]
  Activity: Non-toxic
[16]
  solubility: 19.3 µM (≈ 5.19 µg/mL)
[17]
  efflux ratio at 1 h: > 1
[18]
  MIC: 0.125 µg/mL (≈ 0.465 µM)
[19]
  half-life: 1.42 h
[20]
  Tmax: 1 h
[21]
  log10cfu: 6.58
[22]
  bioavailability: 8%
[23]
  logD at 1 h: 3.37
[24]
  MIC90: 24 µg/mL (≈ 89.3 µM)
[25]
  half-life: 3.33 h
[26]
  Cmax: 371 ng/mL
